The array DNA melting data of Ke et al. (doi:10.1101/2024.01.08.574731)

Tests used:
[1] = folding enthalpy; higher = less favourable; fluorescence melt of hairpins on a sequencing array, two-state fit; conditions: sodium 0.088 M
How it was run: (§1)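 Folding enthalpy and melting temperature come from bootstrapped two-state fits to Cy3 fluorescence of library hairpins carrying annealed Cy3 and quencher oligos on a sequenced MiSeq flow cell. Imaging was done in 50 mM Na-HEPES pH 8.0, 25 mM NaCl, stepping by 2.5 °C up to 60 °C, and signals were normalised to pre-quench Cy3 and to control constructs. Results of four replicates were combined by inverse variance, and fitted temperatures were raised by 9.35 °C to match UV melts.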

[2] = melting temperature; fluorescence melt of hairpins on a sequencing array, two-state fit, raised by 9.35 °C to match UV melts; conditions: sodium 0.088 M
How it was run: as §1

| Sequence | folding enthalpy [1] [kcal/mol] | Tm [2] [°C] |
| --- | --- | --- |
| GATCGGAAAACCGATC ((((((....)))))) | -35.5 | 51.2 |
| GCGCCGCGAAAGCGCAGC ((..(((....)))..)) | -14.1 | 59.8 |
| GCGGTTTCCCGC ((((....)))) | -25 | 56.2 |
| GCACGAGGAAACTCGTAC (.(((((....))))).) | -12.7 | 38.9 |
| GCCTCCGGAAACGGGGGC (((.(((....))).))) | -31 | 67.1 |
| GTTGCCGCGAAAGCGAAC (((..(((....)))))) | -12.6 | 35.6 |
| GAAAATACGAAAGTATTC (((..(((....)))))) | -13.7 | 27.7 |
| GGACGAGGAAACTCATCC (((.(((....))).))) | -27.4 | 36.7 |
| GTTCGTCGAAAGACTAAC (((.(((....))).))) | -22.2 | 41.3 |
| GGCTCCGGAAACGGAACC ((.((((....)))).)) | -28.9 | 51.1 |
| GACCGTCCGAAAGGAGTC (((..(((....)))))) | -11.8 | 28.6 |
| GATCTGTTACAGATC ((((((...)))))) | -36.3 | 50.5 |
| GCGGTAACCGC ((((...)))) | -27.8 | 57.5 |
| GATCTGGCAACAGATC ((((((....)))))) | -35 | 57.6 |
| GATCACCTTGGTGATC ((((((....)))))) | -37.2 | 67 |
| GCCATACGAAAGTACGGC (((.(((....))).))) | -37 | 51.5 |
| GGGAGCGCGAAAGCGCCC (((..(((....)))))) | -10.1 | 58.6 |
| GATGGCCGAAAGGCAATC (((.(((....))).))) | -20.9 | 57.3 |
| GCGACAGCTCGC ((((....)))) | -9.44 | 67 |
| GTTACTCGAAAGAGAAC (((.(((....)))))) | -13.7 | 31.5 |
| GCGCTGCGAAAGCAAAGC ((..(((....)))..)) | -17.7 | 60 |
| GCGAGGCGAAAGCGACGC (((..((....))..))) | -25.4 | 62.1 |
| GTAATGGAAACATTAC ((((((....)))))) | -31.7 | 46.7 |
| GTGTGTGGAAACACACAC (((((((....))))))) | -32.2 | 68.8 |

| Sequence | folding enthalpy [1] [kcal/mol] | Tm [2] [°C] |
| --- | --- | --- |
| GCTGGCGAAAGCCACAGC ((((((....)))..))) | -13.9 | 49.5 |
| GCTCTCGGAAACGAAAGC (((.(((....))).))) | -28.5 | 39.4 |
| GATCATTGCTATGATC ((((((....)))))) | -36 | 47.8 |
| GCGGGGACCCGC ((((....)))) | -26.3 | 68.3 |
| GTTCACCGAAAGGTAAAC (((.(((....))).))) | -20.4 | 40.5 |
| TCTCTGAAAAGAGA (((((....))))) | -12.1 | 37.2 |
| GTAGTGGGAAACTACTGC (.(((.(....).))).) | -28.8 | 46 |
| GTCACTGGAAACAGCGAC (((.(((....))).))) | -35.2 | 47.2 |
| GTAAGGGGAAACCTTTAC ((((.((....)).)))) | -27.1 | 33.9 |
| GATCTGACACAGATC ((((((...)))))) | -35.7 | 48.1 |
| GAGCTAGGAAACTAGCCC (.(((((....))))).) | -12.9 | 40.4 |
| GTACATGGAAACATGCAC ((.((((....)))).)) | -22.7 | 39.2 |
| GATCCTACGAAGGATC ((((((....)))))) | -35.9 | 50.3 |
| GGCAATCGAAAGATCGCC (((.(((....))).))) | -34.7 | 51 |
| GAACGACGAAAGTCATTC (((.(((....))).))) | -21.6 | 38.6 |
| GGTGGCGAAAGCCAGACC ((((((....)))..))) | -12.6 | 46.9 |
| GGGTACGAAAGTAAACCC ((((((....)))..))) | -28.4 | 47.3 |
| CATCCGAAAGGATG (((((....))))) | -25.8 | 63.1 |
| GCAAGGGGAAACCTTTGC ((((.((....)).)))) | -30.8 | 47.6 |
| GCCACCACGAAAGTGGGC (((..(((....)))))) | -9.17 | 46 |
| GATACAGGAAACTGTATC (((((((....))))))) | -42.9 | 54 |
| GGGCGTGGAAACGCGCCC (((((.(....).))))) | -22.5 | 68.3 |
| GCAAACCGAAAGGTGTGC (((.(((....))).))) | -37.6 | 57.3 |
| GACTCCGAAAGGAACGTC ((((((....)))..))) | -15.2 | 36 |

| Sequence | folding enthalpy [1] [kcal/mol] | Tm [2] [°C] |
| --- | --- | --- |
| GCACGTGGAAACACGCAC (..((((....))))..) | -9.68 | 29.2 |
| GATCACCGTGGTGATC ((((((....)))))) | -29.5 | 66.3 |
| GCGTGCGAAAGCACCGC ((((((....))).))) | -13.8 | 67.2 |
| GGAGGGGCGAAAGCCTCC (((..(((....)))))) | -13.4 | 44.8 |
| GGCGAGCGAAAGCTAGCC (((.(((....))).))) | -42.2 | 68.7 |
| GATCACAGCCGTGATC ((((((....)))))) | -44.6 | 57.8 |
| GTGCGCGAAAGCGACAC ((((((....))).))) | -16.9 | 63.8 |
| GGAACAGGAAACTATTCC ((((.((....)).)))) | -13.4 | 24.7 |
| GGGACTTCGAAAGAACCC (((..(((....)))))) | -5.69 | 29.8 |
| GCACTACGAAAGTAATGC (((.(((....))).))) | -29.3 | 43.7 |
| GCAAAGTCGAAAGACTGC (((..(((....)))))) | -19.5 | 47.8 |
| GCAGTTGGAAACAGCTGC ((((.((....)).)))) | -31.9 | 54.5 |
| GATGGCCGAAAGGCATC (((.(((....)))))) | -14.6 | 49.9 |
| GCAACCGAAAGGTCTGC ((((((....))).))) | -22.7 | 47.6 |
| GGGCCACGAAAGTGCCC (((.(((....)))))) | -21.9 | 61.6 |
| GGGATCCGAAAGGACCCC (((.(((....))).))) | -35.2 | 59.1 |
| GTTTCGAAAGAAAC (((((....))))) | -29.1 | 53.6 |
| GATCTTTGCAAAGATC ((((((....)))))) | -57.2 | 50.9 |
| GCCCTCCCGAAAGGGGGC (((..(((....)))))) | -16.1 | 58 |
| GCATGCGAAAGCAATGC ((((((....))).))) | -31 | 64.2 |
| GCGGTTGGAAACAATCGC (((.(((....))).))) | -40.8 | 56.1 |
| GATCCACTAATGGATC ((((((....)))))) | -32.7 | 49.8 |
| GTCTGCTCGAAAGAGGAC (((..(((....)))))) | -18.1 | 31.3 |
| GGATATCCGAAAGGATCC (((..(((....)))))) | -11.4 | 32.3 |

| Sequence | folding enthalpy [1] [kcal/mol] | Tm [2] [°C] |
| --- | --- | --- |
| GATCTTTCTGAAGATC ((((((....)))))) | -36 | 45.2 |
| GGAGTAGGAAACTACTTC (.(((((....))))).) | -29.2 | 44.4 |
| GATAGCGGAAACGTTGTC ((.(.((....)).).)) | -16.1 | 27.5 |
| GGAGCAGGAAACTGTTCC (((.(((....))).))) | -29.5 | 48 |
| GTTTCCGGAAACGGAGAC ((.((((....)))).)) | -20.2 | 47.6 |
| GTCCAGGGAAACCTAGAC (((.(((....))).))) | -19 | 33.3 |
| GATGAACGAAAGTTAATC (((.(((....))).))) | -23.7 | 38.6 |
| GGGCTCGAAAGAGCACCC ((((((....)))..))) | -12.2 | 58.1 |
| GCCTCGCGAAAGCCAAGC ((.(.((....)).).)) | -6.14 | 28.4 |
| GTAGAGCGAAAGCTTTAC (((.(((....))).))) | -24.4 | 47.5 |
| GGACTCGAAAGAGCTCC ((((((....))).))) | -26 | 45 |
| GATCGTCTCAACGATC ((((((....)))))) | -41.6 | 57.6 |
| GGCCATGGAAACATAGCC (((.(((....))).))) | -31.5 | 40.8 |
| GCCCCCGGAAACGGAGGC (((.(((....))).))) | -35 | 54.9 |
| GCGGCGCCGAAAGGCCGC (((..(((....)))))) | -14.3 | 67.2 |
| GCGTCCCGACGC ((((....)))) | -23.3 | 61 |
| GATCTGCAACCAGATC ((((((....)))))) | -31.7 | 46.2 |
| GTTGCCGGAAACGACAAC ((((.((....)).)))) | -28 | 48.5 |
| GGCGCTGGAAACAGCACC ((.((((....)))).)) | -29.7 | 54.8 |
| GCCATGCGAAAGCAACGC ((..(((....)))..)) | -8.26 | 29 |
| CGCCGACGGAAACGTGCG (((..(((....)))))) | -27.6 | 45.5 |
